Results taken from ChEMBL document CHEMBL3872233, “Topical Treatment of Leishmania tropica Infection Using (-)-α-Bisabolol Ointment in a Hamster Model: Effectiveness and Safety Assessment” (J Nat Prod, 2016).
Active and inactive are the calls of the source. The rule behind the calls is not given here.

How the values were obtained:
[1] = system: Syrian golden hamster; assay: Toxicity in Syrian hamster infected with Leishmania tropica MHOM/MA/1988/LEM1314 promastigotes assessed as spleen weight at 5 % administered tropically on footpad for 3 weeks starting at week 7 post infection measured 1 week post last dose (reference value: 178.8 +/- 1.2 mg); type: organism-based, Mesocricetus auratus; conditions: in vivo, topical_or_ocular, 168 h
[2] = system: Leishmania tropica; assay: (§1) Antileishmanial activity against Leishmania tropica MHOM/MA/1988/LEM1314 promastigotes infected in Syrian hamster assessed as reduction in lesion thickness at 5 % administered once daily tropically on footpad for 3 weeks starting at week 7 post infection measured 1 week post last dose relative to control; type: functional; design: scale not given: the % may be the effect or the level left
Method in brief: (§2)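 L. tropica stationary-phase promastigotes (3 × 10^7 in 50 μL PBS) injected into the left hind footpad. Treatment began at week 7 (+75% footpad thickness) and ran daily for 21 days, n = 10/group. Routes were 50 mg ointment on the lesion (cetyl alcohol/lanolin/petrolatum base), gavage in olive oil, or intralesional meglumine antimoniate 2 mg SbV/kg. Lesion thickness was measured weekly against base-only ointment; sacrifice was 1 week after the last dose.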

[3] = system: Syrian golden hamster; assay: Toxicity in Syrian hamster assessed as liver weight at 5 % administered tropically on footpad for 28 days (reference value: 4.1 +/- 0.7 g); type: organism-based, Mesocricetus auratus; conditions: in vivo, topical_or_ocular, 672 h
[4] = system: Leishmania tropica; assay: as §1, with “[…]” for “5 %”, “through oral gavage” for “tropically on footpad”; type: functional; design: scale not given: the % may be the effect or the level left; method in brief: as §2
[5] = system: Leishmania tropica; assay: as §1, with “parasite load in foodpad skin” for “lesion thickness”, “1” for “5”, “dose by qPCR analysis” for “dose”; type: functional; design: scale not given: the % may be the effect or the level left
Method in brief: (§3)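 Hamsters were infected in the footpad and treated daily for 21 days from week 7 post-infection, n = 10/group, and sacrificed 1 week after the last dose. Footpad skin, liver and spleen DNA was assayed by L. tropica-specific TaqMan qPCR (chromosome 29 target), in triplicate with 50 ng DNA per 25 μL reaction. Load was interpolated from Ct on a calibration curve of promastigote DNA, relative to base-ointment controls.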

[6] = system: Leishmania tropica; assay: as §1, with “1” for “5”; type: functional; design: scale not given: the % may be the effect or the level left; method in brief: as §2
[7] = system: Syrian golden hamster; assay: Toxicity in Syrian hamster infected with Leishmania tropica MHOM/MA/1988/LEM1314 promastigotes assessed as mean serum creatinine levels at 5 % administered tropically on footpad for 3 weeks starting at week 7 post infection measured 1 week post last dose (reference value: 0.19 mg/dl); type: organism-based, Mesocricetus auratus; conditions: in vivo, topical_or_ocular, 168 h
[8] = system: Syrian golden hamster; assay: Toxicity in Syrian hamster infected with Leishmania tropica MHOM/MA/1988/LEM1314 promastigotes assessed as spleen weight at 2.5 % administered tropically on footpad for 3 weeks starting at week 7 post infection measured 1 week post last dose (reference value: 178.8 +/- 1.2 mg); type: organism-based, Mesocricetus auratus; conditions: in vivo, topical_or_ocular, 168 h
[9] = system: Syrian golden hamster; assay: Toxicity in Syrian hamster assessed as liver weight at 500 mg/kg administered through oral gavage for 28 days (reference value: 4.1 +/- 0.7 g); type: organism-based, Mesocricetus auratus; conditions: in vivo, 672 h
[10] = system: Syrian golden hamster; assay: Toxicity in Syrian hamster infected with Leishmania tropica MHOM/MA/1988/LEM1314 promastigotes assessed as spleen weight at 1 % administered tropically on footpad for 3 weeks starting at week 7 post infection measured 1 week post last dose (reference value: 178.8 +/- 1.2 mg); type: organism-based, Mesocricetus auratus; conditions: in vivo, topical_or_ocular, 168 h
[11] = system: Syrian golden hamster; assay: Toxicity in Syrian hamster infected with Leishmania tropica MHOM/MA/1988/LEM1314 promastigotes assessed as mean serum ALT levels at 1 % administered tropically on footpad for 3 weeks starting at week 7 post infection measured 1 week post last dose (reference value: 81.6 +/- 4.9 U/L); type: organism-based, Mesocricetus auratus; conditions: in vivo, topical_or_ocular, 168 h
[12] = system: Syrian golden hamster; assay: Toxicity in Syrian hamster infected with Leishmania tropica MHOM/MA/1988/LEM1314 promastigotes assessed as mean serum ALP levels at 2.5 % administered tropically on footpad for 3 weeks starting at week 7 post infection measured 1 week post last dose (reference value: 14.4 +/- 0.9 U/L); type: organism-based, Mesocricetus auratus; conditions: in vivo, topical_or_ocular, 168 h
[13] = Toxicity in po dosed dog; type: organism-based, Canis lupus familiaris; conditions: in vivo
[14] = system: Syrian golden hamster; assay: Toxicity in Syrian hamster assessed as spleen weight at 500 mg/kg administered through oral gavage for 28 days (reference value: 179.4 +/- 19.8 mg); type: organism-based, Mesocricetus auratus; conditions: in vivo, 672 h
[15] = system: Leishmania tropica; assay: (§4) Antileishmanial activity against Leishmania tropica MHOM/MA/1988/LEM1314 promastigotes infected in Syrian hamster assessed as reduction in parasite load in liver at 2 mg/kg administered intralesionally once daily on footpad for 3 weeks starting at week 7 post infection measured 1 week post last dose by qPCR analysis relative to control; type: functional, organism-based; method in brief: as §3
[16] = system: Syrian golden hamster; assay: Toxicity in Syrian hamster assessed as mean serum creatinine levels at 5 % administered tropically on footpad for 28 days (reference value: 0.21 +/- 0.2 mg/dl); type: organism-based, Mesocricetus auratus; conditions: in vivo, topical_or_ocular, 672 h
[17] = system: Syrian golden hamster; assay: Toxicity in Syrian hamster infected with Leishmania tropica MHOM/MA/1988/LEM1314 promastigotes assessed as diarrhea at 200 mg/kg administered through oral gavage for 3 weeks starting at week 7 post infection measured during compound dosing or measured 1 week post last dose; type: organism-based, Mesocricetus auratus; conditions: in vivo, 168 h
Method in brief: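 Infected hamsters were treated daily for 21 days from week 7 post-infection (ointment 1–5%, 200 mg/kg gavage, or intralesional meglumine antimoniate 2 mg SbV/kg). Clinical signs and body weight were monitored during treatment and a 7-day follow-up. After sacrifice, liver and spleen were weighed and serum ALP, ALT, creatinine, urea and AST were measured with kits, compared with untreated infected animals.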

[18] = system: Syrian golden hamster; assay: Toxicity in Syrian hamster infected with Leishmania tropica MHOM/MA/1988/LEM1314 promastigotes assessed as mean serum ALT levels at 200 mg/kg administered through oral gavage for 3 weeks starting at week 7 post infection measured 1 week post last dose (reference value: 81.6 +/- 4.9 U/L); type: organism-based, Mesocricetus auratus; conditions: in vivo, 168 h
[19] = system: Leishmania tropica; assay: as §4, with “foodpad skin” for “liver”, “2.5 %” for “2 mg/kg”, “administered” for “administered intralesionally”, “daily tropically” for “daily”; type: functional; design: scale not given: the % may be the effect or the level left; method in brief: as §3
[20] = system: Leishmania tropica; assay: as §4, with “1 %” for “2 mg/kg”, “administered” for “administered intralesionally”, “daily tropically” for “daily”; type: functional, tissue-based; method in brief: as §3
[21] = system: Leishmania tropica; assay: Antileishmanial activity against Leishmania tropica MHOM/MA/1988/LEM1314 promastigotes infected in Syrian hamster assessed as reduction in amastigote levels in foodpad skin macerate at […] administered once daily through oral gavage for 3 weeks starting at week 7 post infection measured 1 week post last dose by Giemsa staining-based method; type: functional
[22] = system: Leishmania tropica; assay: as §4, with “spleen” for “liver”, “[…]” for “2 mg/kg”, “administered” for “administered intralesionally”, “through oral gavage” for “on footpad”; type: functional; method in brief: as §3
[23] = system: Syrian golden hamster; assay: Toxicity in Syrian hamster assessed as urea levels at 5 % administered tropically on footpad for 28 days (reference value: 33.2 +/- 2.8 mg/dl); type: organism-based, Mesocricetus auratus; conditions: in vivo, topical_or_ocular, 672 h
[24] = system: Syrian golden hamster; assay: Toxicity in Syrian hamster assessed as mean serum ALT levels at 5 % administered tropically on footpad for 28 days (reference value: 82.2 +/- 4.8 U/L); type: organism-based, Mesocricetus auratus; conditions: in vivo, topical_or_ocular, 672 h
[25] = system: Syrian golden hamster; assay: Toxicity in Syrian hamster assessed as diarrhea at 500 mg/kg, po or 5 % administered tropically on footpad for 28 days; type: organism-based, Mesocricetus auratus; conditions: in vivo, 672 h

For `CC(C)=CCC[C@](C)(O)[C@@H]1CC=C(C)CC1` [LEVOMENOL], the Activity [1] was 193.1 mg, the Activity [2] was 55.2% and the Activity [3] was 3.4 g. For the same compound, the Activity [4] was 62.5%, the Activity [5] was 56% and the Activity [6] was 49%. It also gave an Activity [7] of 0.18 mg/dL, an Activity [8] of 178.4 mg and an Activity [9] of 3.5 g. It also gave an Activity [10] of 175.3 mg, an Activity [11] of 81.9 U/L and an Activity [12] of 13.3 U/L. For the same compound, the LOAEL [13] was 2 mL/kg, the Activity [14] was 181.2 mg and the Activity [15] was “Active”. For the same compound, the Activity [16] was 0.19 mg/dL, the Activity [17] was “Non-Toxic” and the Activity [18] was 81.6 U/L. For the same compound, the Activity [19] was 83%, the Activity [20] was “Active” and the Activity [21] was “Active”. The Activity [22] was “Active”, the Activity [23] was 33.9 mg/dL and the Activity [24] was 82.5 U/L. The Activity [25] was “Non-Toxic”.
